# According to ChEMBL document CHEMBL5528045, “Discovery of Orally Bioavailable FmlH Lectin Antagonists as Treatment for Urinary Tract Infections” (J Med Chem, 2024):
# Columns and labels:
# [1] = system: FmlH (Escherichia coli); assay: Inhibition of C-terminal 6His-tagged biotinylated FmIH (Escherichia coli CFT073) expressed in Escherichia coli C600 cells incubated for 1 hr
# [2] = Oral bioavailability in mouse at 10 mg/kg by LC-MS/MS method; type: ADME, organism-based; conditions: in vivo
# Outline: (§1)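 Single dose in mice, given 3 mg/kg intravenously or 10 mg/kg orally. Plasma was followed over 8 h, and the mean plasma concentration-time profile was used. Oral bioavailability (%F) was calculated from the IV and PO exposures.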
# [3] = AUC(0 to infinity) in mouse at 10 mg/kg, po by LC-MS/MS method; type: ADME, organism-based; conditions: in vivo
# Outline: as §1
# [4] = Cmax in mouse at 10 mg/kg, po by LC-MS/MS method; type: ADME, organism-based; conditions: in vivo
# Outline: as §1
# [5] = Mean residence time(0 to last) in mouse at 3 mg/kg, iv by LC-MS/MS method; type: ADME, organism-based; conditions: in vivo
# Outline: as §1
# [6] = Tlast in mouse at 3 mg/kg, iv by LC-MS/MS method; type: ADME, organism-based; conditions: in vivo
# Outline: as §1
# [7] = AUMCextra in mouse at 3 mg/kg, iv by LC-MS/MS method; type: ADME, organism-based; conditions: in vivo
# Outline: as §1
# [8] = AUMCextra in mouse at 10 mg/kg, po by LC-MS/MS method; type: ADME, organism-based; conditions: in vivo
# Outline: as §1
# [9] = Clearance in mouse at 3 mg/kg, iv by LC-MS/MS method; type: ADME, organism-based; conditions: in vivo
# Outline: as §1
# [10] = AUC(0 to last) in mouse at 3 mg/kg, iv by LC-MS/MS method; type: ADME, organism-based; conditions: in vivo
# Outline: as §1
# [11] = AUCextra in mouse at 10 mg/kg, po by LC-MS/MS method; type: ADME, organism-based; conditions: in vivo
# Outline: as §1
# [12] = AUCinfinity in mouse at 3 mg/kg, iv by LC-MS/MS method; type: ADME, organism-based; conditions: in vivo
# Outline: as §1
# [13] = Half life in mouse at 10 mg/kg, po by LC-MS/MS method; type: ADME, organism-based; conditions: in vivo
# Outline: as §1
# [14] = Initial plasma concentration in mouse at 3 mg/kg, iv by LC-MS/MS method; type: ADME, organism-based
# Outline: as §1
# [15] = AUCextra in mouse at 3 mg/kg, iv by LC-MS/MS method; type: ADME, organism-based; conditions: in vivo
# Outline: as §1
# [16] = Volume of distribution at steady state in mouse at 3 mg/kg, iv by LC-MS/MS method; type: ADME, organism-based; conditions: in vivo, read-out: Vdss
# Outline: as §1
# [17] = Mean residence time(0 to infinity) in mouse at 3 mg/kg, iv by LC-MS/MS method; type: ADME, organism-based; conditions: in vivo
# Outline: as §1
# [18] = Tmax in mouse at 10 mg/kg, po by LC-MS/MS method; type: ADME, organism-based; conditions: in vivo
# Outline: as §1
# [19] = Half-life in mouse at 3 mg/kg, iv by LC-MS/MS method; type: ADME, organism-based; conditions: in vivo
# Outline: as §1
# [20] = MRT(0 to last) in mouse at 10 mg/kg, po by LC-MS/MS method; type: ADME, organism-based; conditions: in vivo
# Outline: as §1
# [21] = MRT(0 to infinity) in mouse at 10 mg/kg, po by LC-MS/MS method; type: ADME, organism-based; conditions: in vivo
# Outline: as §1
# [22] = AUC(0 to last) in mouse at 10 mg/kg, po by LC-MS/MS method; type: ADME, organism-based; conditions: in vivo
# Outline: as §1
# [23] = Drug concentration in mouse urine at 2 mg/kg, po measured at 24 hrs by HPLC-MS/MS analysis; type: ADME, organism-based; conditions: read-out: Ct
# Outline: (§2)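 9-week-old C3H/HeN mice, n=5 per dose group, were dosed once by oral gavage. The compound was in 1% methyl cellulose, vortexed, sonicated 20 min, warmed at 50 °C for 10 min and vortexed again just before dosing. Mean urine concentration is reported.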
# [24] = Tlast in mouse at 10 mg/kg, po by LC-MS/MS method; type: ADME, organism-based; conditions: in vivo
# Outline: as §1
# [25] = Drug concentration in mouse urine at 20 mg/kg, po measured at 24 hrs by HPLC-MS/MS analysis; type: ADME, organism-based; conditions: read-out: Ct
# Outline: as §2
compound,measurement,setting,value
CC(=O)N[C@H]1[C@H](Oc2cccc(C(F)(F)F)c2-c2cccc(NS(C)(=O)=O)c2)O[C@H](CO)[C@H](O)[C@@H]1O,IC50,[1],35 nM
CC(=O)N[C@H]1[C@H](Oc2ccccc2-c2cccc(NS(C)(=O)=O)c2)O[C@H](CO)[C@H](O)[C@@H]1O,IC50,[1],230 nM
CS(=O)(=O)Nc1cccc(-c2ccccc2O[C@@H]2O[C@H](CO)[C@H](O)[C@H](O)[C@H]2O)c1,IC50,[1],1600 nM
CS(=O)(=O)Nc1cccc(-c2ccccc2C[C@@H]2O[C@H](CO)[C@H](O)[C@H](O)[C@H]2[N+](=O)[O-])c1,IC50,[1],> 50000 nM
CC(=O)N[C@H]1[C@H](Oc2cccc(C(F)(F)F)c2-c2ccc(F)c(NS(C)(=O)=O)c2)O[C@H](CO)[C@H](O)[C@@H]1O,IC50,[1],890 nM
CC(=O)N[C@H]1[C@H](Oc2cccc(C(F)(F)F)c2-c2cc(F)cc(C#N)c2)O[C@H](CO)[C@H](O)[C@@H]1O,IC50,[1],2000 nM
CC(=O)N[C@H]1[C@H](Oc2cccc(C(F)(F)F)c2-c2cccc(F)c2)O[C@H](CO)[C@H](O)[C@@H]1O,IC50,[1],480 nM
CC(=O)N[C@H]1[C@H](Oc2cccc(C(F)(F)F)c2-c2cccc(F)c2F)O[C@H](CO)[C@H](O)[C@@H]1O,IC50,[1],590 nM
CC(=O)N[C@H]1[C@H](Oc2cccc(C(F)(F)F)c2-c2ccc(F)c(F)c2F)O[C@H](CO)[C@H](O)[C@@H]1O,IC50,[1],700 nM
CC(=O)N[C@H]1[C@H](Oc2cccc(C(F)(F)F)c2-c2cccc(C(=O)NS(C)(=O)=O)c2)O[C@H](CO)[C@H](O)[C@@H]1O,IC50,[1],310 nM
CS(=O)(=O)Nc1cccc(-c2ccccc2C[C@@H]2O[C@H](CO)[C@H](O)[C@H](O)[C@H]2O)c1,IC50,[1],15000 nM
CC(=O)N[C@@H]1[C@@H](O)[C@@H](O)[C@@H](CO)O[C@H]1C(=O)Nc1ccccc1-c1cccc(NS(C)(=O)=O)c1,IC50,[1],6900 nM
CC(=O)N[C@H]1[C@H](Oc2cccc(C(F)(F)F)c2-c2cc(F)cc(C(F)(F)F)c2)O[C@H](CO)[C@H](O)[C@@H]1O,IC50,[1],9000 nM
CC(=O)N[C@@H]1[C@@H](O)[C@@H](O)[C@@H](CO)O[C@H]1Cc1ccccc1-c1cccc(NS(C)(=O)=O)c1,IC50,[1],15000 nM
CC(=O)N[C@H]1[C@H](Oc2cccc(C(F)(F)F)c2-c2ccc(F)c(NS(=O)(=O)c3ccccc3)c2)O[C@H](CO)[C@H](O)[C@@H]1O,IC50,[1],190 nM
CC(=O)N[C@H]1[C@H](Oc2cccc(C(F)(F)F)c2-c2ccc3ccn(S(C)(=O)=O)c3c2)O[C@H](CO)[C@H](O)[C@@H]1O,IC50,[1],600 nM
CC(=O)N[C@H]1[C@H](Oc2cccc(C(F)(F)F)c2-c2cc(F)cc(F)c2)O[C@H](CO)[C@H](O)[C@@H]1O,IC50,[1],6000 nM
CC(=O)N[C@H]1[C@H](Oc2cccc(C(F)(F)F)c2-c2cc(C#N)cc(C(F)(F)F)c2)O[C@H](CO)[C@H](O)[C@@H]1O,IC50,[1],6000 nM
CC(=O)N[C@H]1[C@H](Oc2cccc(C(F)(F)F)c2-c2ccc(F)cc2F)O[C@H](CO)[C@H](O)[C@@H]1O,IC50,[1],320 nM
CC(=O)N[C@H]1[C@H](Oc2cccc(C(F)(F)F)c2-c2cccc(CC#N)c2)O[C@H](CO)[C@H](O)[C@@H]1O,IC50,[1],800 nM
CC(=O)N[C@H]1[C@H](Oc2cccc(C(F)(F)F)c2-c2ccc(F)c(F)c2)O[C@H](CO)[C@H](O)[C@@H]1O,bioavailability,[2],30.7%
same,AUC(0-inf),[3],1860 ng·h/mL
same,Cmax,[4],472 ng/mL
same,MRT last,[5],1.34 h
same,Tlast,[6],8 h
same,AUMC,[7],7.31%
same,AUMC,[8],5.96%
same,clearance,[9],28 mL/min/kg
same,AUC(0-t),[10],1790 ng·h/mL
same,%AUCextra,[11],1.64%
same,AUC(0-inf),[12],1810 ng·h/mL
same,half-life,[13],1.8 h
same,C0,[14],3190 ng/mL
same,%AUCextra,[15],1.07%
same,Vd,[16],2.39 L/kg
same,MRT inf,[17],1.43 h
same,IC50,[1],240 nM
same,Tmax,[18],2.64 h
same,half-life,[19],1.26 h
same,MRT last,[20],3.53 h
same,MRT inf,[21],3.67 h
same,AUC(0-t),[22],1830 ng·h/mL
CC(=O)N[C@H]1[C@H](Oc2cccc(C(F)(F)F)c2-c2cccc(CS(C)(=O)=O)c2)O[C@H](CO)[C@H](O)[C@@H]1O,IC50,[1],450 nM
CS(=O)(=O)Nc1cccc(-c2ccccc2C[C@@H]2O[C@H](CO)[C@H](O)[C@H](O)[C@H]2F)c1,IC50,[1],7300 nM
CC(=O)N[C@H]1[C@H](Oc2cccc(C(F)(F)F)c2-c2cccc(N(C)S(=O)(=O)O)c2)O[C@H](CO)[C@H](O)[C@@H]1O,IC50,[1],2000 nM
CC(=O)N[C@H]1[C@H](Oc2cccc(C(F)(F)F)c2-c2ccccc2F)O[C@H](CO)[C@H](O)[C@@H]1O,IC50,[1],710 nM
COc1cc(F)cc(-c2c(O[C@@H]3O[C@H](CO)[C@H](O)[C@H](O)[C@H]3NC(C)=O)cccc2C(F)(F)F)c1,IC50,[1],6000 nM
CC(=O)N[C@H]1[C@H](Oc2cccc(C(F)(F)F)c2-c2ccc(F)cc2)O[C@H](CO)[C@H](O)[C@@H]1O,bioavailability,[2],52.7%
same,AUC(0-inf),[3],6560 ng·h/mL
same,Cmax,[4],1480 ng/mL
same,MRT last,[5],1.59 h
same,Tlast,[6],8 h
same,AUMC,[7],10.8%
same,AUMC,[8],21.6%
same,clearance,[9],13.6 mL/min/kg
same,AUC(0-t),[10],3660 ng·h/mL
same,%AUCextra,[11],7.55%
same,AUC(0-inf),[12],3740 ng·h/mL
same,half-life,[13],1.92 h
same,C0,[14],4430 ng/mL
same,%AUCextra,[15],1.9%
same,Vd,[16],1.42 L/kg
same,MRT inf,[17],1.75 h
same,IC50,[1],190 nM
same,concentration at 24 h,[23],15.8 ng/mL
same,Tmax,[18],2 h
same,Tlast,[24],8 h
same,half-life,[19],1.47 h
same,MRT last,[20],3.18 h
same,MRT inf,[21],3.75 h
same,AUC(0-t),[22],6070 ng·h/mL
same,concentration at 24 h,[25],66.3 ng/mL
COc1cc(-c2c(O[C@@H]3O[C@H](CO)[C@H](O)[C@H](O)[C@H]3NC(C)=O)cccc2C(F)(F)F)cc(C(F)(F)F)c1,IC50,[1],18000 nM
